Screening results as filed in PubChem BioAssay.
A selection: hits, their analogues and other compounds. The true share with any hit is near 3.7%.
Kir21 inh: inhibitors of mouse Kir2.1 inward-rectifier potassium channel | HEK293-Kir2.1, FluxOR thallium flux fluorescence; hits give low values | B-score at 10 µM | 310,000 tested, 0.85% active | AID 1672, 2009;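 active = fluorescence ratio B-score at or below minus 3 SD of library scores, with starting-brightness B-score within 2 SD, cut at about -4.2 in these data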;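 also: channel flux triggered by added potassium and thallium sulfate stimulus; B-score of peak minus minimum fluorescence over baseline after thallium stimulus; more negative B-score means stronger Kir2.1 block with less thallium influx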
Target sequence (P35561 whole entry, looked up): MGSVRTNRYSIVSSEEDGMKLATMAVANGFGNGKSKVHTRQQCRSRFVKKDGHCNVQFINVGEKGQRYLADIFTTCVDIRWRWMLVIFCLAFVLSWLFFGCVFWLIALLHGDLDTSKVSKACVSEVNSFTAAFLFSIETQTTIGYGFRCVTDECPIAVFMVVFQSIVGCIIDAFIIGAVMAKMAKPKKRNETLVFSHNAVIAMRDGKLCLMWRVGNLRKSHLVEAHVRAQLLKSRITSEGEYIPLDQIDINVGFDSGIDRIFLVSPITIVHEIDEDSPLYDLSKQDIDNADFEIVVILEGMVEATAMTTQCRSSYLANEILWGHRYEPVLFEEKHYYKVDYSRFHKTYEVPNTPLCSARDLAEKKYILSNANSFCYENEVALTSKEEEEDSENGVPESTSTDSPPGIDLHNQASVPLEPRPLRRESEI
KCNQ1 act: potentiators or activators of KCNQ1 channel, primary screen, cell-based, thallium flux, high-throughput; Potassium voltage-gated channel subfamily KQT member 1 (Homo sapiens), P51787; CHO-K1 KCNQ1, thallium flux FluxOR fluorescence; hits give high values; B-score at 10 µM; 310,000 tested, 0.35% active;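 active = fluorescence ratio B-score, a plate-corrected score, at least three library SD, with initial intensity B-score within 5 SD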
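Schedule – 37 °C overnight plating, 90-min dark dye load, 20-min compound pretreatment · System – stable KCNQ1 CHO-K1 line · Probe or stimulus – thallium- and potassium-containing depolarizing buffer · Measured by – kinetic FluxOR fluorescence, 10 s baseline plus 110 s post-stimulus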
KCNQ1 block: inhibitors of human KCNQ1 channel, primary screen, cell-based, thallium flux, high-throughput; B-score at 10 µM; Potassium voltage-gated channel subfamily KQT member 1 (Homo sapiens), P51787; AID 2642, 2010; CHO-K1 KCNQ1, FluxOR thallium flux fluorescence; hits give high values; 310,000 tested, 1.3% active;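 active = compounds whose thallium flux B-score, printed positive for inhibition, exceeds three library SD while starting fluorescence stays within three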;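 also: channel opened by potassium depolarization with thallium stimulus after 20 min compound exposure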
KCNK3 inh: human KCNK3 channel inhibitors, primary screen, CHO cells, FluxOR thallium flux, B-score | 340,000 tested, 0.84% active | B-score at 10 µM | Potassium channel subfamily K member 3 (Homo sapiens), O14649 | FluxOR fluorescence; hits give low values;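 active = B-score under library mean minus 4 SD, starting fluorescence ratio at most library mean plus 5 SD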;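 also: more negative B-score means stronger inhibition of thallium flux through KCNK3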
hERG protect: hERG rescue from dofetilide block, primary screen, cell-based, CHO-hERG, FluxOR thallium flux, dofetilide IC70 | Voltage-gated inwardly rectifying potassium channel KCNH2 (Homo sapiens), Q12809 | dofetilide IC70 present | activation (rescue from dofetilide block), less the hit threshold, % at 10 µM | 310,000 tested, 0.51% active;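 active = activation above the mean of controls blocked by dofetilide plus 5 SD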;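 also: thallium influx through hERG after potassium depolarization seen as dye fluorescence rise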
KCNK9 inh: KCNK9 potassium channel inhibitors, primary screen, HEK293 cells, thallium flux. Potassium channel subfamily K member 9 (Homo sapiens), Q9NPC2. FluxOR thallium flux fluorescence; hits give low values. B-score at 10 µM. 310,000 tested, 1.2% active. AID 488922, 2010;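 active = ratio B-score over 3 SD below the library mean, with starting fluorescence within 5 SD of its mean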;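 also: negative B-score means less thallium flux so channel inhibition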
Target sequence (Q9NPC2 whole entry, looked up): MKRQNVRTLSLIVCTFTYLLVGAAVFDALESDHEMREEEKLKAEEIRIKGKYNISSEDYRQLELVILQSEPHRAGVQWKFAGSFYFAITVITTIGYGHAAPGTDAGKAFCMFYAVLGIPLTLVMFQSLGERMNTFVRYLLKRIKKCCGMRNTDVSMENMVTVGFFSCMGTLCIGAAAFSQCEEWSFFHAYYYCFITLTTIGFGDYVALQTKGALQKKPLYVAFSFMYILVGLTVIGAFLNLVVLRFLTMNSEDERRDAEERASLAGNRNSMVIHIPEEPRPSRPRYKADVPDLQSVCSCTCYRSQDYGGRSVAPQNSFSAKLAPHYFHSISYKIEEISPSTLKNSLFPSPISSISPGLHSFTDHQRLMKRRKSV
KCNQ1 block val: KCNQ1 potassium channel inhibitors, confirmation, cell-based, Tl flux, duplicate; shares compounds with KCNQ1 block; KCNQ1 cell line, FluxOR thallium flux fluorescence; inhibition, % at 10 µM; 1,600 tested, 93% active; AID 588353, 2011;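 active = primary screen active, with duplicate mean exceeding buffer control mean plus 3 SD of buffer wells, cut at about 28% in these data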
CHO KCNQ1 ctr: thallium flux effects in parental CHO cells, counter-screen for KCNQ1 inhibitor project, cell-based, Tl flux | parental CHO-K1, FluxOR thallium flux fluorescence ratio; hits give low values; zero means no signal rise above baseline | fluorescence ratio (Tl flux) at 10 µM | shares compounds with KCNQ1 block | AID 588366, 2011 | 1,600 tested, 21% active;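 active = mean of duplicate thallium-flux fluorescence ratios in parental host cells more than 5 SD below the buffer control mean, cut at about 0.38 in these data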;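 also: ratio is peak minus minimum fluorescence divided by baseline fluorescence; actives read low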
KCNQ1 APC inh: KCNQ1 channel inhibitors, confirmation, orthogonal assay, cell-based, automated electrophysiology; shares compounds with KCNQ1 block; KCNQ1-CHO cells, automated patch clamp current; calls only at 10 µM; 490 tested, 20% active;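 active = KCNQ1 current drop exceeding 3 SD of negative control wells, seen in both duplicate runs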;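 also: steady state current during a 2 s step from -80 to +40 mV; negative values mean current inhibition and positive values mean potentiation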
KCNQ2 inh: KCNQ2 channel inhibition, selectivity assay for KCNQ1 inhibitor project, cell-based | shares compounds with KCNQ1 block | KCNQ2 cells, FluxOR thallium flux fluorescence | inhibition, % at 10 µM | 1,600 tested, 71% active;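 active = mean percent inhibition of the KCNQ2 thallium signal more than 5 SD above the buffer-only control wells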;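 also: KCNQ2 expressed in CHO cells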
KCNQ1-KCNE1 inh: KCNQ1/KCNE1 channel inhibition, selectivity assay for KCNQ1 inhibitor project, CHO-K1 cells, thallium flux, FluxOR; shares compounds with KCNQ1 block; FluxOR thallium flux fluorescence; inhibition, % at 10 µM; AID 652147, 2013; 1,600 tested, 77% active;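 active = mean percent inhibition of duplicate wells above the buffer-only control mean plus 3 SD of those controls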
KCNK9 block conf: KCNK9 potassium channel inhibitors, confirmation, HEK293 cells, thallium flux, duplicate; 4,900 tested, 43% active; FluxOR thallium flux fluorescence; shares compounds with KCNK9 inh; inhibition, % at 10 µM; AID 492992, 2010;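 active = thallium signal inhibited by more than 5 SD of the compound-free buffer control wells, on both duplicate plates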
Kir2-1 spec: mouse Kir2.1 channel inhibition, confirmation, selectivity assay for KCNK9 modulator project, cell-based, HEK293, thallium flux | shares compounds with KCNK9 inh | Kir2.1 cells, FluxOR thallium flux fluorescence | inhibition, % at 10 µM | 4,900 tested, 4% active | AID 492993, 2010;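 active = thallium signal drop more than 5 SD beyond the mean of the no-compound control wells, seen in both duplicate plates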;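 also: signal is fluorescence rise after thallium addition divided by baseline fluorescence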
KCNK9 uninduced: thallium flux in non-induced HEK293 cells, confirmation, counter-screen for KCNK9 inhibitor project, cell-based, second counter screen, non-induced KCNK9-HEK293; shares compounds with KCNK9 inh; FluxOR thallium flux; inhibition, % at 10 µM; 4,900 tested, 40% active;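 active = thallium signal drop beyond 5 SD of the untreated control mean, on both duplicate plates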
KCNK3 inh conf: retest of human KCNK3 channel inhibitors, confirmation, CHO cells, FluxOR thallium flux, triplicate. shares compounds with KCNK3 inh. FluxOR fluorescence; 0% buffer, 100% carvedilol maximal block. ratio percent of control, % at 10 µM. 2,400 tested, 99% active;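 active = ratio percent of control, averaged over triplicates, above buffer control mean plus 5 SD, cut at about 64% in these data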;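 also: ratio is the fluorescence rise from min to max over baseline after thallium stimulus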
KCNK3 uninduced: thallium flux inhibition in non-induced cells, primary screen, counter-screen for KCNK3 inhibitor project, cell-based, non-induced KCNK3 line, FluxOR thallium, triplicate | shares compounds with KCNK3 inh | non-induced KCNK3 parental cells; hits give low values | thallium flux ratio (lower = more inhibition) at 10 µM | 2,400 tested, 40% active | AID 651747, 2012;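 active = thallium flux ratio, averaged over three wells, more than 5 SD below the buffer control mean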;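 also: host cells are CHO cells without KCNK3 induction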
Each line names hits and unclear results; the compound was inactive in the other large screens (follow-up assays come after a bar, where shown).

COc1cccc(C(=O)C2CCCN(Cc3ccc4nsnc4c3)C2)c1 (centres undefined)	none | KCNK9 block conf inactive | Kir2-1 spec inactive | KCNK9 uninduced inactive
COc1ccccc1N1CCN(C2CCCN(C(=O)COc3ccccc3Cl)C2)CC1 (centres undefined)	none | KCNK9 block conf inactive | Kir2-1 spec inactive | KCNK9 uninduced inactive
O=C(c1ccc(Cl)cc1)C1CCCN(Cc2cccc3cccnc23)C1 (centres undefined)	none | KCNK9 block conf inactive | Kir2-1 spec inactive | KCNK9 uninduced inactive
O=c1[nH]c(=O)n(-c2ccccc2F)c(O)c1/C=C1\C=Nc2ccccc21	none
O=C(c1ccccc1F)N1C[C@H]2C[C@@H](C1)c1cccc(=O)n1C2	none
CN1C[C@H]2CON(C)[C@H]2C[C@H]1c1cccc(Br)c1	none (no result: Kir21 inh, KCNQ1 act, KCNQ1 block, hERG protect, KCNK9 inh)
Fc1ccc(C[n+]2c(-c3ccccc3)cc(-c3ccccc3)cc2-c2ccccc2)cc1	Kir21 inh -9.3, KCNQ1 block 6, KCNK9 inh -11 (no result: KCNK3 inh) | KCNK9 block conf 52% | Kir2-1 spec 68% | KCNK9 uninduced inactive
Clc1cnc(Oc2ccc(Oc3ncc(Cl)cc3Cl)cc2)c(Cl)c1	none | KCNK9 block conf inactive | Kir2-1 spec inactive | KCNK9 uninduced inactive
O=C(c1ccccc1F)c1cn(Cc2ccccc2)c2ccccc12	KCNQ1 block 6, KCNK3 inh -9.4, KCNK9 inh -7.5 | KCNQ1 block val 85 | CHO KCNQ1 ctr inactive | KCNQ2 inh 85% | KCNQ1-KCNE1 inh 130% | KCNK3 inh conf 113 | KCNK3 uninduced 0.16
CN1CCCN(C(=O)COc2ccc(F)cc2F)CC1	none
O=C1CNC(c2ccccc2Cl)c2cc(Br)ccc2N1 (centres undefined)	none
C#C[C@]1(O)CCC2C3CCC4=C/C(=N/OCC(=O)NC(C)C(=O)NC(CCSC)C(=O)O)CC[C@]4(C)C3CC[C@@]21C (some centres undefined)	none
COc1cccc(C(=O)C2CCCN(Cc3ccc(F)cc3)C2)c1 (centres undefined)	none | KCNK9 block conf inactive | Kir2-1 spec inactive | KCNK9 uninduced inactive
COc1cccc(NC2=NCCCS2)c1	none
Cc1cccc(CN2CCCC(C(=O)c3cccc(OC(C)C)c3)C2)n1 (centres undefined)	none | KCNK9 block conf inactive | Kir2-1 spec inactive | KCNK9 uninduced inactive
O=C(c1ccc2c(c1)OCO2)C1CCCN(Cc2c(F)cccc2Cl)C1 (centres undefined)	none | KCNK9 block conf inactive | Kir2-1 spec inactive | KCNK9 uninduced inactive
Oc1ccccc1-[n+]1c(-c2ccccc2)cc(-c2ccccc2)c(O)c1-c1ccccc1	KCNK9 inh -8.4 | KCNK9 block conf inactive | Kir2-1 spec inactive | KCNK9 uninduced inactive
Cn1cc(C=C(C#N)C#N)c2ccccc21	KCNK9 inh -8.4 | KCNK9 block conf inactive | Kir2-1 spec inactive | KCNK9 uninduced 52%
COC(=O)C1=C(c2ccc(Cl)c(C(F)(F)F)c2)C[C@@H]2CC[C@H]1N2C(=O)NCc1cc(C)oc1C(F)(F)F	none (no result: Kir21 inh, KCNQ1 act, KCNQ1 block, hERG protect, KCNK9 inh)
COC(=O)C1=C(c2ccc(F)cc2F)C[C@@H]2CC[C@H]1N2C(=O)N1CCC(O)(c2ccc(Cl)cc2)CC1	none (no result: Kir21 inh, KCNQ1 act, KCNQ1 block, hERG protect, KCNK9 inh)
O=C(c1cc(F)ccc1F)C1CCCN(Cc2cccc(Cl)c2)C1 (centres undefined)	none | KCNK9 block conf inactive | Kir2-1 spec inactive | KCNK9 uninduced inactive
O=c1[nH]c(=S)n(-c2ccccc2Cl)c(O)c1C=NCCN1CCNCC1	none
Cc1sc2ncnc(N3CCC(C(=O)Nc4ccc(C#N)c(Cl)c4)CC3)c2c1C	KCNQ1 block 7, KCNK3 inh -10 | KCNQ1 block val 132 | CHO KCNQ1 ctr inactive | KCNQ1 APC inh inactive | KCNQ2 inh 112% | KCNQ1-KCNE1 inh 156% | KCNK3 inh conf 131 | KCNK3 uninduced 0.15
CCN(CC(=O)Nc1ccc(C#N)c(Cl)c1)CC(=O)NC1CCS(=O)(=O)C1 (centres undefined)	none (no result: Kir21 inh, KCNQ1 act, KCNQ1 block, hERG protect, KCNK9 inh)
